In ChEMBL document CHEMBL5376013, “Design, synthesis and biological evaluation of novel morpholinopyrimidine-5-carbonitrile derivatives as dual PI3K/mTOR inhibitors” (RSC Med Chem, 2024):

Experiments:
Format in all cases: functional
Conditions in all cases: read-out: GI
NCI/ADR-RES = assay: Antitumor activity against human NCI-ADR-RES cells assessed as growth inhibition at 10 uM relative to control
In short: (§1)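 After drug addition, plates were incubated 48 h at 37 °C under 5% CO2. Adherent cells were fixed with cold TCA (10% final, 60 min, 4 °C) and suspension cells with 16% final TCA. Staining used 0.4% SRB in 1% acetic acid, solubilized in 10 mM trizma, read at A515. Percent growth was calculated from time-zero, control and treated absorbances.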

M14 = assay: Antitumor activity against human M14 cells assessed as growth inhibition at 10 uM relative to control; in short: as §1
EKVX = assay: Antitumor activity against human EKVX cells assessed as growth inhibition at 10 uM relative to control; in short: as §1
NCI-H226 = assay: Antitumor activity against human NCI-H226 cells assessed as growth inhibition at 10 uM relative to control; in short: as §1
HOP-62 = assay: Antitumor activity against human HOP-62 cells assessed as growth inhibition at 10 uM relative to control; in short: as §1
HCT-116 = assay: Antitumor activity against human HCT-116 cells assessed as growth inhibition at 10 uM relative to control; in short: as §1
KM12 = assay: Antitumor activity against human KM12 cells assessed as growth inhibition at 10 uM relative to control; in short: as §1
HCC 2998 = assay: Antitumor activity against human HCC 2998 cells assessed as growth inhibition at 10 uM relative to control; in short: as §1
SNB-75 = assay: Antitumor activity against human SNB-75 cells assessed as growth inhibition at 10 uM relative to control
In short: (§2)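 Drug exposure 48 h at 37 °C, 5% CO2. Adherent cells fixed with cold TCA (10% final), suspension cells with TCA (16% final). Stained with 0.4% SRB in 1% acetic acid, dissolved in 10 mM Tris, A515. Growth relative to time-zero and untreated control.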

A498 = assay: Antitumor activity against human A498 cells assessed as growth inhibition at 10 uM relative to control; in short: as §1
Hs-578T = assay: Antitumor activity against human Hs-578T cells assessed as growth inhibition at 10 uM relative to control; in short: as §1
SK-MEL-5 = assay: Antitumor activity against human SK-MEL-5 cells assessed as growth inhibition at 10 uM relative to control; in short: as §2
SF-268 = assay: Antitumor activity against human SF-268 cells assessed as growth inhibition at 10 uM relative to control; in short: as §1
HT-29 = assay: Antitumor activity against human HT-29 cells assessed as growth inhibition at 10 uM relative to control; in short: as §1
NCI-H522 = assay: Antitumor activity against human NCI-H522 cells assessed as growth inhibition at 10 uM relative to control; in short: as §1
MDA-MB-435 = assay: Antitumor activity against human MDA-MB-435 cells assessed as growth inhibition at 10 uM relative to control; in short: as §1
HOP-92 = assay: Antitumor activity against human HOP-92 cells assessed as growth inhibition at 10 uM relative to control; in short: as §1
RXF 393 = assay: Antitumor activity against human RXF 393 cells assessed as growth inhibition at 10 uM relative to control; in short: as §1
Malme-3M = assay: Antitumor activity against human Malme-3M cells assessed as growth inhibition at 10 uM relative to control; in short: as §1
SN12C = assay: Antitumor activity against human SN12C cells assessed as growth inhibition at 10 uM relative to control; in short: as §2
NCI-H322M = assay: Antitumor activity against human NCI-H322M cells assessed as growth inhibition at 10 uM relative to control; in short: as §1
CAKI-1 = assay: Antitumor activity against human CAKI-1 cells assessed as growth inhibition at 10 uM relative to control; in short: as §1
NCI-H460 = assay: Antitumor activity against human NCI-H460 cells assessed as growth inhibition at 10 uM relative to control; in short: as §1
RPMI-8226 = assay: Antitumor activity against human RPMI-8226 cells assessed as growth inhibition at 10 uM relative to control; in short: as §1
SK-MEL-28 = assay: Antitumor activity against human SK-MEL-28 cells assessed as growth inhibition at 10 uM relative to control; in short: as §2
IGROV-1 = assay: Antitumor activity against human IGROV-1 cells assessed as growth inhibition at 10 uM relative to control; in short: as §1
SK-MEL-2 = assay: Antitumor activity against human SK-MEL-2 cells assessed as growth inhibition at 10 uM relative to control; in short: as §1
786-0 = assay: Antitumor activity against human 786-0 cells assessed as growth inhibition at 10 uM relative to control; in short: as §1
SR = assay: Antitumor activity against human SR cells assessed as growth inhibition at 10 uM relative to control; in short: as §2
UO-31 = assay: Antitumor activity against human UO-31 cells assessed as growth inhibition at 10 uM relative to control; in short: as §2
T47D = assay: Antitumor activity against human T47D cells assessed as growth inhibition at 10 uM relative to control; in short: as §2
HL-60 = assay: Antitumor activity against human HL-60 cells assessed as growth inhibition at 10 uM relative to control; in short: as §1
OVCAR-4 = assay: Antitumor activity against human OVCAR-4 cells assessed as growth inhibition at 10 uM relative to control; in short: as §1
SNB-19 = assay: Antitumor activity against human SNB-19 cells assessed as growth inhibition at 10 uM relative to control; in short: as §2
MDA-MB-231 = assay: Antitumor activity against human MDA-MB-231 cells assessed as growth inhibition at 10 uM relative to control; in short: as §1
SW-620 = assay: Antitumor activity against human SW-620 cells assessed as growth inhibition at 10 uM relative to control; in short: as §2
SK-OV-3 = assay: Antitumor activity against human SK-OV-3 cells assessed as growth inhibition at 10 uM relative to control; in short: as §2
SF-539 = assay: Antitumor activity against human SF-539 cells assessed as growth inhibition at 10 uM relative to control; in short: as §1
SF-295 = assay: Antitumor activity against human SF-295 cells assessed as growth inhibition at 10 uM relative to control; in short: as §1
COLO 205 = assay: Antitumor activity against human COLO 205 cells assessed as growth inhibition at 10 uM relative to control; in short: as §1
OVCAR-5 = assay: Antitumor activity against human OVCAR-5 cells assessed as growth inhibition at 10 uM relative to control; in short: as §1
TK-10 = assay: Antitumor activity against human TK-10 cells assessed as growth inhibition at 10 uM relative to control; in short: as §2
UACC-257 = assay: Antitumor activity against human UACC-257 cells assessed as growth inhibition at 10 uM relative to control; in short: as §2
UACC-62 = assay: Antitumor activity against human UACC-62 cells assessed as growth inhibition at 10 uM relative to control; in short: as §2
U-251 = assay: Antitumor activity against human U-251 cells assessed as growth inhibition at 10 uM relative to control; in short: as §2
NCI-H23 = assay: Antitumor activity against human NCI-H23 cells assessed as growth inhibition at 10 uM relative to control; in short: as §1

SMILES: N#Cc1c(-c2ccc(Cl)cc2)nc(N/N=C/c2cccc([N+](=O)[O-])c2)nc1N1CCOCC1
- inhibition of growth at 10 µM (NCI/ADR-RES): 17.5%
- inhibition of growth at 10 µM (M14): 16.4%
- inhibition of growth at 10 µM (EKVX): 33.8%
- inhibition of growth at 10 µM (NCI-H226): 28.7%
- inhibition of growth at 10 µM (HOP-62): < 1%
- inhibition of growth at 10 µM (HCT-116): 20.1%
- inhibition of growth at 10 µM (KM12): < 1%
- inhibition of growth at 10 µM (HCC 2998): < 1%
- inhibition of growth at 10 µM (SNB-75): 33.4%
- inhibition of growth at 10 µM (A498): 47.5%
- inhibition of growth at 10 µM (Hs-578T): < 1%
- inhibition of growth at 10 µM (SK-MEL-5): 14.9%
- inhibition of growth at 10 µM (SF-268): 12.3%
- inhibition of growth at 10 µM (HT-29): < 1%
- inhibition of growth at 10 µM (NCI-H522): 24.1%
- inhibition of growth at 10 µM (MDA-MB-435): 12.1%
- inhibition of growth at 10 µM (HOP-92): 28.7%
- inhibition of growth at 10 µM (RXF 393): 56.6%
- inhibition of growth at 10 µM (Malme-3M): < 1%
- inhibition of growth at 10 µM (SN12C): 10.6%
- inhibition of growth at 10 µM (NCI-H322M): 14.3%
- inhibition of growth at 10 µM (CAKI-1): 28.1%
- inhibition of growth at 10 µM (NCI-H460): 14.5%
- inhibition of growth at 10 µM (RPMI-8226): 43.4%
- inhibition of growth at 10 µM (SK-MEL-28): 10.2%
- inhibition of growth at 10 µM (IGROV-1): 28.1%
- inhibition of growth at 10 µM (SK-MEL-2): 10.4%
- inhibition of growth at 10 µM (786-0): 13.2%
- inhibition of growth at 10 µM (SR): 42.5%
- inhibition of growth at 10 µM (UO-31): 65.1%
- inhibition of growth at 10 µM (T47D): 42%
- inhibition of growth at 10 µM (HL-60): 13.5%
- inhibition of growth at 10 µM (OVCAR-4): 22.3%
- inhibition of growth at 10 µM (SNB-19): 10%
- inhibition of growth at 10 µM (MDA-MB-231): 17.6%
- inhibition of growth at 10 µM (SW-620): < 1%
- inhibition of growth at 10 µM (SK-OV-3): 11.1%
- inhibition of growth at 10 µM (SF-539): 17.7%
- inhibition of growth at 10 µM (SF-295): < 1%
- inhibition of growth at 10 µM (COLO 205): 14.6%
- inhibition of growth at 10 µM (OVCAR-5): 10.2%
- inhibition of growth at 10 µM (TK-10): 25.6%
- inhibition of growth at 10 µM (UACC-257): < 1%
- inhibition of growth at 10 µM (UACC-62): 27.6%
- inhibition of growth at 10 µM (U-251): 40.1%
- inhibition of growth at 10 µM (NCI-H23): < 1%

SMILES: CSc1nc(O)c(C#N)c(-c2ccc(Cl)cc2)n1
- inhibition of growth at 10 µM (NCI/ADR-RES): < 1%
- inhibition of growth at 10 µM (M14): < 1%
- inhibition of growth at 10 µM (EKVX): < 1%
- inhibition of growth at 10 µM (NCI-H226): < 1%
- inhibition of growth at 10 µM (HOP-62): < 1%
- inhibition of growth at 10 µM (HCT-116): < 1%
- inhibition of growth at 10 µM (KM12): < 1%
- inhibition of growth at 10 µM (HCC 2998): < 1%
- inhibition of growth at 10 µM (SNB-75): 11.3%
- inhibition of growth at 10 µM (A498): < 1%
- inhibition of growth at 10 µM (Hs-578T): < 1%
- inhibition of growth at 10 µM (SK-MEL-5): < 1%
- inhibition of growth at 10 µM (SF-268): < 1%
- inhibition of growth at 10 µM (HT-29): < 1%
- inhibition of growth at 10 µM (NCI-H522): < 1%
- inhibition of growth at 10 µM (MDA-MB-435): < 1%
- inhibition of growth at 10 µM (HOP-92): 24.7%
- inhibition of growth at 10 µM (RXF 393): < 1%
- inhibition of growth at 10 µM (Malme-3M): < 1%
- inhibition of growth at 10 µM (SN12C): < 1%
- inhibition of growth at 10 µM (NCI-H322M): < 1%
- inhibition of growth at 10 µM (CAKI-1): < 1%
- inhibition of growth at 10 µM (NCI-H460): < 1%
- inhibition of growth at 10 µM (RPMI-8226): < 1%
- inhibition of growth at 10 µM (SK-MEL-28): < 1%
- inhibition of growth at 10 µM (IGROV-1): < 1%
- inhibition of growth at 10 µM (SK-MEL-2): < 1%
- inhibition of growth at 10 µM (786-0): < 1%
- inhibition of growth at 10 µM (SR): < 1%
- inhibition of growth at 10 µM (UO-31): < 1%
- inhibition of growth at 10 µM (T47D): < 1%
- inhibition of growth at 10 µM (HL-60): < 1%
- inhibition of growth at 10 µM (OVCAR-4): < 1%
- inhibition of growth at 10 µM (SNB-19): < 1%
- inhibition of growth at 10 µM (MDA-MB-231): < 1%
- inhibition of growth at 10 µM (SW-620): < 1%
- inhibition of growth at 10 µM (SK-OV-3): < 1%
- inhibition of growth at 10 µM (SF-539): < 1%
- inhibition of growth at 10 µM (SF-295): < 1%
- inhibition of growth at 10 µM (COLO 205): < 1%
- inhibition of growth at 10 µM (OVCAR-5): < 1%
- inhibition of growth at 10 µM (TK-10): < 1%
- inhibition of growth at 10 µM (UACC-257): < 1%
- inhibition of growth at 10 µM (UACC-62): < 1%
- inhibition of growth at 10 µM (U-251): < 1%
- inhibition of growth at 10 µM (NCI-H23): < 1%
